In ChEMBL document CHEMBL1143049, “Preparation, biological activity and endogenous occurrence of N6-benzyladenosines” (Bioorg Med Chem, 2007) one finds IC50 and Activity data, which are given here for 20 compounds.

What is called IC50 is the midpoint of a concentration-inhibition curve.

For one assay, the system named is K562. As to the kind of experiment: Antitumor activity against human K562 cells after 72 hrs by Calcein AM assay. It is filed as functional, cell-based. To be noted: K562, 72 h. The method in brief:
(§1)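 Cells grown in DMEM at 37 °C under 5% CO2. Compounds added after 12 h preincubation in 96-well plates, final 0.5-170 μM, with 0.6% final DMSO, then 72 h exposure. Viable cells stained with Calcein AM for 1 h and read at 485/538 nm. IC50 (concentration lethal to 50% of cells) taken from dose-response curves. Run in quadruplicate.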

Another assay relates to Amaranthus. As to the kind of experiment: Cytokinin activity in Amaranthus cotyledons assessed as dark induction of betacyanin synthesis at 0.1 mmol/L relative to 6-Benzylaminopurine. It is filed as functional. The procedure, abridged:
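Dark induction of betacyanin in excised Amaranthus cotyledons. DMSO stock brought to 10^-3 M in water, diluted into assay medium (DMSO ≤0.2%). Tested over 10^-4 to 10^-8 M, five replicates per concentration, assay repeated at least three times. Response at the optimal concentration expressed relative to BAP at its optimum (set to 100).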

Assay [1] can be described thus: Antitumor activity against human MCF cells after 72 hrs by Calcein AM assay. It is filed as functional, cell-based. The method in brief: as §1
A further assay concerns G-361. As to the kind of experiment: Antitumor activity against human G361 cells after 72 hrs by Calcein AM assay. It counts as functional, cell-based. Particulars: G-361, 72 h. The method in brief:
as §1

A further assay concerns HOS. As to the kind of experiment: Antitumor activity against human HOS cells after 72 hrs by Calcein AM assay. It is filed as functional, cell-based. The procedure, abridged: as §1
Another assay relates to Triticum aestivum. As to the kind of experiment: Cytokinin activity in wheat assessed as retention of chlorophyll in excised wheat leaves at 0.1 mmol/L relative to 6-Benzylaminopurine by senescence assay. It counts as functional. The method in brief: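 Senescence assay measuring chlorophyll retention in excised wheat leaves. DMSO stocks brought to 10^-3 M with water, then diluted in assay medium to a final DMSO of at most 0.2%. Concentrations 10^-4 to 10^-8 M, quintuplicate, repeated at least three times. Response at the optimal concentration normalised to BAP optimum = 100.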

The next assay relates to HL-60. As to the kind of experiment: Antitumor activity against human HL60 cells after 72 hrs by Calcein AM assay. It counts as functional, cell-based. To be noted: HL-60, 72 h. The procedure, abridged:
as §1

In another assay the test system is CCRF-CEM. In words: Antitumor activity against human CEM cells after 72 hrs by Calcein AM assay. It counts as functional, cell-based. The procedure, abridged:
as §1

A further assay has as its system Nicotiana tabacum. In words: Cytokinin activity in tobacco assessed as stimulation of callus growth at 1 umol/L relative to 6-Benzylaminopurine. It counts as functional. The procedure, abridged:
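Stimulation of tobacco callus growth. Compounds dissolved in DMSO, brought to 10^-3 M in water and diluted into medium (DMSO ≤0.2%). Range 10^-4 to 10^-8 M, five replicates per concentration, at least three independent repeats. Activity at the optimal concentration given relative to BAP's optimal response, taken as 100.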

Another assay relates to B16. In words: Antitumor activity against mouse B16 cells after 72 hrs by Calcein AM assay. To be noted: B16, 72 h. It counts as functional, cell-based. The procedure, abridged:
as §1

Assay [2] is described as follows: Cytotoxicity against mouse NIH 3T3 cells after 72 hrs by Calcein AM assay. It is filed as cell-based. To be noted: NIH3T3, 72 h. The method in brief:
as §1

As to `OC[C@H]1O[C@@H](n2cnc3c(NCc4cccc(O)c4O)ncnc32)[C@H](O)[C@@H]1O`, the IC50 is 25.8 µM with K562, 5.2 µM in assay [1], 16.9 µM with G-361 and greater than 167 µM in the assay with HOS. In addition, the Activity was determined as 24% in the assay on Amaranthus and 7% in the assay with Triticum aestivum.

For the compound `OC[C@H]1O[C@@H](n2cnc3c(NCc4ccc(C(F)(F)F)cc4)ncnc32)[C@H](O)[C@@H]1O`, the IC50 (with K562; in assay [1]; with G-361; with HOS) was greater than 167 µM throughout. The Activity with Amaranthus is on record as 14%; in the assay on Triticum aestivum, 52%.

As to `OC[C@H]1O[C@@H](n2cnc3c(NCc4ccc(Cl)c(Cl)c4)ncnc32)[C@H](O)[C@@H]1O`, the IC50 in the assay with K562 is 10.8 µM; in [1], 88.8 µM; in the assay on HL-60 it was 2 µM; in the assay with CCRF-CEM it was 3.8 µM; in the assay with G-361, 145 µM; in the assay on HOS, greater than 167 µM. Besides, the IC50 in the assay on B16 is greater than 167 µM. Further, the results for the Activity with Amaranthus, with Nicotiana tabacum and in the assay with Triticum aestivum were 68%, 17% and 151%, respectively.

On to `Cc1ccc(CNc2ncnc3c2ncn3[C@@H]2O[C@H](CO)[C@@H](O)[C@H]2O)cc1`, for which the IC50 (with K562; in [1]; with HL-60; with CCRF-CEM; with HOS; in assay [2]) was greater than 167 µM each time. The Activity in the assay on Amaranthus amounted to 49%; in the assay with Nicotiana tabacum, 35%; in the assay with Triticum aestivum, 54.5%.

On to `OC[C@H]1O[C@@H](n2cnc3c(NCc4ccccc4C(F)(F)F)ncnc32)C(O)C1O` (stereo partly drawn), for which the half-maximal inhibitory concentration (IC50) (with K562; in [1]; in the assay on G-361; in the assay on HOS) was greater than 167 µM throughout. Further, the results for the Activity in the assay on Amaranthus and in the assay on Triticum aestivum were 121% and 40%, respectively.

As for `OC[C@H]1O[C@@H](n2cnc3c(NCc4c(F)ccc(F)c4F)ncnc32)[C@H](O)[C@@H]1O`, the IC50 is greater than 167 µM with K562; greater than 167 µM in [1]; 13 µM with HL-60; 90.3 µM in the assay with CCRF-CEM; greater than 167 µM in the assay on G-361; greater than 167 µM in the assay on B16. Besides, the Activity is 94% in the assay with Amaranthus, 92% in the assay with Nicotiana tabacum (in the assay text read “at 10 umol/L” for “at 1 umol/L”) and 133% in the assay with Triticum aestivum.

Take `OC[C@H]1O[C@@H](n2cnc3c(NCc4ccccc4OC(F)(F)F)ncnc32)[C@H](O)[C@@H]1O`: the IC50 is 81.4 µM in the assay on K562; greater than 167 µM in assay [1]; greater than 167 µM in the assay with HL-60; greater than 167 µM in the assay with CCRF-CEM; greater than 167 µM with G-361; greater than 167 µM in the assay on HOS. The IC50 in the assay with B16 is greater than 167 µM. The figures for the Activity in the assay on Amaranthus and in the assay on Triticum aestivum were 78% and 61%, respectively.

For `COc1cc(CNc2ncnc3c2ncn3[C@@H]2O[C@H](CO)[C@@H](O)[C@H]2O)cc(OC)c1`, the IC50 with K562 is greater than 167 µM; in assay [1] it was greater than 167 µM; with HL-60, 20.2 µM; with CCRF-CEM, greater than 167 µM. The Activity in the assay on Amaranthus is recorded as 2%; in the assay on Nicotiana tabacum, 11%; with Triticum aestivum, 47%.

`COc1cc(CNc2ncnc3c2ncn3[C@@H]2O[C@H](CO)[C@@H](O)[C@H]2O)cc(OC)c1O`: the IC50 (with K562; in [1]; in the assay with G-361; in the assay on HOS) was greater than 167 µM in each case.

With `COc1cccc(CNc2ncnc3c2ncn3[C@@H]2O[C@H](CO)[C@@H](O)[C@H]2O)c1O`, the concentration for half-maximal inhibition (IC50) is 27.9 µM in the assay on K562; 20.2 µM in assay [1]; 0.15 µM with HL-60; 0.3 µM with CCRF-CEM; 148 µM in the assay on G-361; greater than 167 µM in the assay on HOS. The half-inhibitory concentration (IC50) (with B16; in assay [2]) was greater than 167 µM in each case. Moreover, the Activity with Amaranthus amounted to 18%; in the assay on Triticum aestivum, 10%.

Turning to `OC[C@H]1O[C@@H](n2cnc3c(NCc4cccc(I)c4)ncnc32)[C@H](O)[C@@H]1O`, the Activity in the assay with Amaranthus is given as 102%; in the assay on Nicotiana tabacum, 45%; in the assay on Triticum aestivum it was 58%.

With `COc1cccc(CNc2ncnc3c2ncn3[C@@H]2O[C@H](CO)[C@@H](O)[C@H]2O)c1OC`, the IC50 (with K562; in assay [1]; with HL-60; with CCRF-CEM; in the assay on HOS) was greater than 167 µM throughout. For the same compound, the results for the Activity with Amaranthus, in the assay on Nicotiana tabacum and with Triticum aestivum were 21%, 5% and 106%, respectively.

`COc1cc(O)cc(OC)c1CNc1ncnc2c1ncn2[C@@H]1O[C@H](CO)[C@@H](O)[C@H]1O`: the IC50 (with K562; in [1]; with G-361; in the assay with HOS) was greater than 167 µM throughout. In addition, the Activity in the assay with Amaranthus turned out to be 7%.

As to `COc1cccc(OC)c1CNc1ncnc2c1ncn2[C@@H]1O[C@H](CO)[C@@H](O)[C@H]1O`, the Activity in the assay on Amaranthus came to 54%; in the assay on Triticum aestivum it was 68%.

As for `COc1ccc(CNc2ncnc3c2ncn3C2OC(CO)[C@@H](O)[C@H]2O)c(O)c1` (stereo partly drawn), the IC50 is 80.8 µM in the assay on K562, 2.2 µM in assay [1], 12.8 µM in the assay with CCRF-CEM and greater than 167 µM in the assay with HOS. The figures for the Activity in the assay with Amaranthus and in the assay with Triticum aestivum were 0% and 22%, respectively.

In the case of `OC[C@H]1O[C@@H](n2cnc3c(NCc4cc(O)cc(O)c4)ncnc32)[C@H](O)[C@@H]1O`, the IC50 (in the assay with K562; in assay [1]; in the assay with G-361; with HOS) was greater than 167 µM in each case. In addition, the values for the Activity in the assay on Amaranthus and in the assay on Triticum aestivum were 31% and 96%, respectively.

As for `OC[C@H]1O[C@@H](n2cnc3c(NCc4ccc(OC(F)(F)F)cc4)ncnc32)[C@H](O)[C@@H]1O`, the half-maximal inhibitory concentration (IC50) (with K562; in assay [1]; in the assay with G-361; in the assay on HOS) was greater than 167 µM throughout. The Activity in the assay on Amaranthus was determined as 21%; with Triticum aestivum, 3%.

Turning to `OC[C@H]1O[C@@H](n2cnc3c(NCc4cccc(C(F)(F)F)c4)ncnc32)[C@H](O)[C@@H]1O`, the IC50 (with K562; in [1]; in the assay with G-361; in the assay with HOS) was greater than 167 µM throughout. The Activity in the assay on Amaranthus is listed as 93%; with Nicotiana tabacum, 85%; with Triticum aestivum it was 95%.

Turning to `OC[C@H]1O[C@@H](n2cnc3c(NCc4cccc(OC(F)(F)F)c4)ncnc32)[C@H](O)[C@@H]1O`, the half-maximal inhibitory concentration (IC50) (in the assay with K562; in [1]; with G-361; in the assay on HOS) was greater than 167 µM each time. The Activity with Amaranthus was 104%; in the assay with Nicotiana tabacum it was 86%; in the assay on Triticum aestivum, 90%.

On to `COc1ccc(CNc2ncnc3c2ncn3[C@@H]2O[C@H](CO)[C@@H](O)[C@H]2O)cc1O`, for which the half-inhibitory concentration (IC50) (in the assay on K562; in assay [1]; in the assay with HL-60; in the assay on CCRF-CEM; in assay [2]) was greater than 167 µM in each case. Further, the Activity in the assay on Amaranthus was found to be 24%; in the assay on Triticum aestivum, 19%.
